The test system of data set [1] is Rattus norvegicus. In words: Hypertensive activity in anesthetized Wistar rat assessed as maximal increase in mean arterial blood pressure at 0.1 mg/kg, iv measured during 60 mins post dose. The conditions noted are these: in vivo, 1 h. Details: dose 0.1 mg/kg, route intravenous. It is filed as […], organism-based. Put shortly:
(§1)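 Male Wistar rats (200–290 g) anaesthetized with thiopental 70 mg/kg i.p., maintained at 30 µg/kg/min; body temperature 36–37 °C. Carotid catheter recorded MAP and HR; jugular catheter for infusion. After 40 min of saline/thiopental infusion (1.2 ml/h), 0.1 mg/kg given as i.v. bolus (time 0). Signals sampled at 100 Hz. Maximal change from time 0 over 60 min, and its time, recorded. Saline vehicle control; n = 4–5.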

The target of data set [2] is T1, Adrenergic receptor alpha-1 (Rattus norvegicus, UniProt P15823+P23944+P43140).
T1 sequence (P15823 whole entry): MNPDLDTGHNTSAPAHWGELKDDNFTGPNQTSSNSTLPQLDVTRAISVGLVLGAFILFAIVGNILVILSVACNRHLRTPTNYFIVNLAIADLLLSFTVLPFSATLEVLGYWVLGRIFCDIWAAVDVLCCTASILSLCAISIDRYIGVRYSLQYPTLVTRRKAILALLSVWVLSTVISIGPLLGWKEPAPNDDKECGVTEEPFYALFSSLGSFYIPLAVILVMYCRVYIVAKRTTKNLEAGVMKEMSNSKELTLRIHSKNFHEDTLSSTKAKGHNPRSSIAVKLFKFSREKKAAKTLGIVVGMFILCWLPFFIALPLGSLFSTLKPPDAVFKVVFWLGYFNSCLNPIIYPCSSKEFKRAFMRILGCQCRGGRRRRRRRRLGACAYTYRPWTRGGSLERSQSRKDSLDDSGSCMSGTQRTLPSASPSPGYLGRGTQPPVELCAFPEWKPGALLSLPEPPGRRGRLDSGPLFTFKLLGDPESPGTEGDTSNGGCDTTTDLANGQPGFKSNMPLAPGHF
T1 sequence (P23944 whole entry): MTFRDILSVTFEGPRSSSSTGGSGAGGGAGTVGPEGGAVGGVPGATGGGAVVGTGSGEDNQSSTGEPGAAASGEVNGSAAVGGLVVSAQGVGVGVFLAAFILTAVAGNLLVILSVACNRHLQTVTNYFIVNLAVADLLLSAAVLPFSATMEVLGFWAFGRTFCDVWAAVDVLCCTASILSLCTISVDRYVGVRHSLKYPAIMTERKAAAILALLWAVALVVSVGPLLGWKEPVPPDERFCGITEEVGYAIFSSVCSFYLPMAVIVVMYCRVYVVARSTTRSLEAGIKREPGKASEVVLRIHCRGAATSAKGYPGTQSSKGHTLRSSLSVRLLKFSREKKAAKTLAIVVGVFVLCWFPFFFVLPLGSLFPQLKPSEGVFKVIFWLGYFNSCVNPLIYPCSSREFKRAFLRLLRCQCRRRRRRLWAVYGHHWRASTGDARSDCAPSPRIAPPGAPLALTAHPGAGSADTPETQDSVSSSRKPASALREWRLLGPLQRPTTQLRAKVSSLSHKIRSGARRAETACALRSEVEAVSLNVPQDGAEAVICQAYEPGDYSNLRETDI
T1 sequence (P43140 whole entry): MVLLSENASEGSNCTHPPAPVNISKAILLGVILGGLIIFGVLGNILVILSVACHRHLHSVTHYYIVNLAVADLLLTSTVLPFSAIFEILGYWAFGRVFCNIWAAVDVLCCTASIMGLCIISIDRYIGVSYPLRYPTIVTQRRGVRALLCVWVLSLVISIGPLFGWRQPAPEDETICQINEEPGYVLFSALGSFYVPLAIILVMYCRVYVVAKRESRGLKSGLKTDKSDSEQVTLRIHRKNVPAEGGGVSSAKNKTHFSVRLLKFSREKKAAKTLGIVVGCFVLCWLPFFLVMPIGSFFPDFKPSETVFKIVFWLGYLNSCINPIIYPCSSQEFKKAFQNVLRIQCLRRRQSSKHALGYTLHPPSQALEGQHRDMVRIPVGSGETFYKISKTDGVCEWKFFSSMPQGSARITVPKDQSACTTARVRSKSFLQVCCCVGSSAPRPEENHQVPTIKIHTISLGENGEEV
As to the kind of experiment: Displacement of [3H]prazosin from alpha1-adrenoceptor in Sprague-Dawley rat brain membranes after 45 mins by liquid scintillation counting. It is filed as cell membranes, Membrane. The method in brief:
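Crude P2 membranes from brains of male Sprague-Dawley rats (250–280 g), 0.2–0.3 mg protein. Radioligand 1 nM [3H]RX821002 (α2) or [3H]prazosin (α1); 11 concentrations of compound, 0.1 nM–100 µM. Non-specific binding: 10 µM rauwolscine (α2) or 10 µM phenylephrine (α1). Triplicate incubation, RT, 45 min. PEI-soaked glass-fibre filtration, then scintillation counting. Ki by Cheng-Prusoff; 3–4 experiments, or one for low-affinity compounds.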
For orientation: Displacement assays read how much labelled ligand stays bound in the presence of the test substance.

For data set [3], the system named is Rattus norvegicus. As to the kind of experiment: Cardiovascular activity in anesthetized Wistar rat assessed as maximal reduction in heart rate at 0.1 mg/kg, iv measured during 60 mins post dose. It is filed as functional. The method in brief:
as §1

We go through 5 molecules from ChEMBL document CHEMBL3351639, “Fluorinated analogues of marsanidine, a highly α2-AR/imidazoline I1 binding site-selective hypotensive agent. Synthesis and biological activities” (Eur J Med Chem, 2014).

For orientation: Ki means the equilibrium dissociation constant of an inhibitor or competing ligand from its target. A high value points to a looser hold on the target.

`Fc1ccc2cnn(CC3=NCCN3)c2c1`: the values for the Activity in the data set with Rattus norvegicus [1] and in the data set with Rattus norvegicus [3] were 23.6 mmHg and 52 bpm, respectively. Also, the Ki in data set [2] is recorded as 518.3 nM.
Regarding `Fc1cccc2cnn(N=C3NCCN3)c12`, the Activity with Rattus norvegicus [1] amounted to 21.1 mmHg; in the data set on Rattus norvegicus [3], 128 bpm. The molecule further displayed a Ki in data set [2] of 1625 nM.
For `Fc1ccc2c(cnn2N=C2NCCN2)c1`, in that order: 14.6 mmHg, 61 bpm and 2320 nM.
For the molecule `Fc1ccc2cnn(N=C3NCCN3)c2c1`, the Activity in the data set on Rattus norvegicus [1] is listed as 24.8 mmHg; in the data set with Rattus norvegicus [3] it was 118 bpm. The Ki in data set [2] is recorded as 918.3 nM.
Consider `Fc1ccc2c(cnn2CC2=NCCN2)c1`, for which the values for the Activity in the data set with Rattus norvegicus [1] and in the data set on Rattus norvegicus [3] were 0.8 mmHg and 12 bpm, respectively. The Ki in data set [2] was 476.3 nM.
